SENP8 block-1 – SENP8 protease inhibition; inhibition, % at 10 µM; Q96LD8; purified SENP8, Z-RLRGG-aminoluciferin cleavage, luminescence; AID 2540; 330,000 compounds, 1.2% hits; in the data active = inhibition above about 50%
SENP7 block – inhibitors of human SENP7 protease; recombinant SENP7, Z-RLRGG-aminoluciferin luminescence, 40 min; inhibition, % at 5 µM; 330,000 compounds, 1.5% hits; AID 434973;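 active = inhibition above about 50% at the single test dose, limit read from the data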
Target sequence (Q9BQF6 706-1050 limits assumed): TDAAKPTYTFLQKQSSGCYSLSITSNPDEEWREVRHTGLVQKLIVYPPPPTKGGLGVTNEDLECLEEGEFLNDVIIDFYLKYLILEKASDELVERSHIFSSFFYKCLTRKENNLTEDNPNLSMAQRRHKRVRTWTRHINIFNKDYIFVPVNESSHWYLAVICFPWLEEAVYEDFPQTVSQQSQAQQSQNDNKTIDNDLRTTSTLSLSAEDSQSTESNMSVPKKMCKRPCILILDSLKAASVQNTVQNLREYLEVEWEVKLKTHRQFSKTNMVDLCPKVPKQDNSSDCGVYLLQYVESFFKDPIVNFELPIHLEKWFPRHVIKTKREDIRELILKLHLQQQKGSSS
SENP6 inh – inhibitors of human SENP6 protease | Recombinant SENP6 catalytic domain, aminoluciferin luminescence | inhibition, % at 10 µM | 330,000 compounds, 1.8% hits | Q9GZR1;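 active = inhibition above about 50% at the single tested dose, limit read from the data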
SENP8 block-2 – SENP8 (human) protease inhibition | 360,000 compounds, 0.64% hits | Q96LD8 | inhibition, % at 20 µM | recombinant SENP8, Nedd8 substrate fluorescence | AID 602440; in the data active = inhibition mostly above about 40%, no sharp cut-off; inactive = mostly below about 27%
Apaf-1 inh – human Apaf-1 inhibition; O14727; reconstituted apoptosome caspase-3 activity, DEVD-Rh110 fluorescence; inhibition, % at 20 µM; 330,000 compounds, 0.71% hits; AID 489030; active = inhibition of at least 40% at 20 µM
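Material: reconstituted apoptosome with Apaf-1, cytochrome c, caspase-9, procaspase-3, dATP; medium: pH 7.5 Hepes buffer with CHAPS, BSA, DTT; also added: cytochrome c and DEVD-Rh110 substrate; timing: 30 min plus 50 min, RT; signal: Rh110 fluorescence intensity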
UBC13 polyUb – inhibitors of human UBC13 polyubiquitin chain formation; TR-FRET; inhibition, % at 20 µM; 330,000 compounds, 0.47% hits; AID 485273; in the data active = inhibition above about 45%, passing the limit was not always enough
Casp3 counter – caspase-3 inhibition (UBC13 counter-screen). Recombinant caspase-3, Caspase-Glo 3/7 luminescence, 60 min. shares compounds with UBC13 polyUb. inhibition, % at 20 µM. 1,400 compounds, 4% hits. AID 488856;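 active = mean inhibition across replicates above about 26%, limit read from the data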
Target sequence (P42574 whole entry, looked up): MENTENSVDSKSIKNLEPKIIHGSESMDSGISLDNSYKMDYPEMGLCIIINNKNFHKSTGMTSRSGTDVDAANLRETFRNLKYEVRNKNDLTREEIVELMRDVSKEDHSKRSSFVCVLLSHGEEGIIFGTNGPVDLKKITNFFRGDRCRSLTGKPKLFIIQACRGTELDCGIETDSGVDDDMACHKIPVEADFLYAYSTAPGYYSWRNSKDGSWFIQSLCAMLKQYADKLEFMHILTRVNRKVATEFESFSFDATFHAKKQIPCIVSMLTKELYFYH
UBC13 confirm – confirmation of human UBC13 polyubiquitin inhibitors; shares compounds with UBC13 polyUb; UBC13 polyubiquitination, TR-FRET, biochemical; inhibition, % at 10 µM; 1,400 compounds, 68% hits; in the data active = inhibition above about 45%
Numbers stand for hits. This is a sample that favours compounds with a hit; in the whole collection about 3% have one here.

`CC(=O)c1cc2ccc(O)cc2oc1=O` gave SENP8 block-1 inactive, SENP7 block inactive, SENP6 inh inactive, SENP8 block-2 inactive, Apaf-1 inh inactive and UBC13 polyUb inactive.
`O=C(Nc1nc(-c2ccccc2)cs1)NC1CCCCC1` gave SENP8 block-1 inactive, SENP7 block inactive, SENP6 inh inactive, SENP8 block-2 inactive, Apaf-1 inh inactive and UBC13 polyUb inactive.
For COc1ccccc1C1CCN(c2cc(O)ccc2[N+](=O)[O-])CC1 the results were SENP8 block-1 inactive, SENP7 block inactive, SENP6 inh inactive, SENP8 block-2 inactive, Apaf-1 inh inactive and UBC13 polyUb inactive.
Screening CCOc1ccc(-c2[nH]ncc2Oc2cccc(OC)c2)c(O)c1 returned SENP8 block-1 inactive, SENP7 block inactive, SENP6 inh inactive, SENP8 block-2 inactive, Apaf-1 inh inactive, UBC13 polyUb 63, Casp3 counter inactive and UBC13 confirm 60.
`CCCc1nc2ccccc2c(=O)n1NC(=O)c1c(O)c2ccccc2n(C)c1=O` gave SENP8 block-1 inactive, SENP7 block inactive, SENP6 inh inactive, SENP8 block-2 inactive, Apaf-1 inh inactive, UBC13 polyUb 47, Casp3 counter inactive and UBC13 confirm inactive.
Screening COC(=O)[C@]1(C)N[C@H](CN(C)C(=O)NC(C)C)[C@@H]2C(=O)N(C)C(=O)[C@@H]21 returned SENP8 block-1 inactive, SENP7 block inactive, SENP6 inh inactive, SENP8 block-2 inactive, Apaf-1 inh inactive and UBC13 polyUb inactive.
`Cc1cc(C)cc(NC(=O)Nc2ccc3c(c2)CCC3)c1` gave SENP8 block-1 inactive, SENP7 block inactive, SENP6 inh inactive, SENP8 block-2 inactive, Apaf-1 inh inactive and UBC13 polyUb inactive.
CC(=O)N1CCN(c2ccc(NCc3ccco3)cc2)CC1 was read as SENP8 block-1 inactive, SENP7 block inactive, SENP6 inh inactive, SENP8 block-2 inactive, Apaf-1 inh inactive and UBC13 polyUb inactive.
CN1CCN(C(=O)CCN2C(=O)/C(=C/c3ccccc3Cl)SC2=S)CC1 was read as SENP8 block-1 inactive, SENP7 block inactive, SENP6 inh inactive, SENP8 block-2 inactive, Apaf-1 inh inactive, UBC13 polyUb 69.3, Casp3 counter inactive and UBC13 confirm 87.0.
O=C(O)C(Cc1ccccc1)N1C(=O)c2c(Cl)c(Cl)c(Cl)c(Cl)c2C1=O (centres undefined) was read as SENP8 block-1 inactive, SENP7 block inactive, SENP6 inh inactive, SENP8 block-2 inactive, Apaf-1 inh inactive and UBC13 polyUb inactive.
For NC(=O)CCCn1c(C(=O)c2cc(Cl)c(N)c(Cl)c2)c2ccc(C(F)(F)F)cc2[n+]1[O-] the results were SENP8 block-1 inactive, SENP7 block inactive, SENP6 inh inactive, SENP8 block-2 inactive, Apaf-1 inh inactive, UBC13 polyUb 96.6, Casp3 counter inactive and UBC13 confirm 92.8.
For O=C(Nc1cccc(Cl)c1)c1ccccc1 the results were SENP8 block-1 inactive, SENP7 block inactive, SENP6 inh inactive, SENP8 block-2 inactive, Apaf-1 inh inactive and UBC13 polyUb inactive.
`O=C(C[n+]1ccc(CCSc2ccc(F)cc2)cc1)c1ccccc1` gave SENP8 block-1 inactive, SENP7 block inactive, SENP6 inh inactive, SENP8 block-2 inactive, Apaf-1 inh inactive, UBC13 polyUb 72.3, Casp3 counter inactive and UBC13 confirm 124.2.
C#CCOCCOCCOCCNc1nc(N2CCN(C(=O)[C@H](CCCCN)n3cc([C@@H](N)C(C)CC)nn3)CC2)nc(N2CCN(C(=O)[C@H](Cc3cc4ccccc4[nH]3)n3cc([C@@H](N)CC(C)C)nn3)CC2)n1 (some centres undefined) was read as SENP8 block-1 inactive, SENP7 block inactive, SENP6 inh inactive, SENP8 block-2 inactive, Apaf-1 inh inactive, UBC13 polyUb 99.9, Casp3 counter inactive and UBC13 confirm 116.5.
`COCCNC(=S)N=Nc1c(O)[nH]c2c(C)cc(C)cc12` gave SENP8 block-1 inactive, SENP7 block inactive, SENP6 inh inactive, SENP8 block-2 inactive, Apaf-1 inh inactive, UBC13 polyUb 87.2, Casp3 counter inactive and UBC13 confirm 101.6.
Cc1ccc(-c2csc(NC(=O)C3=NN(C4CCS(=O)(=O)C4)C(=O)CC3)n2)cc1 (centres undefined) was read as SENP8 block-1 inactive, SENP7 block inactive, SENP6 inh inactive, SENP8 block-2 inactive, Apaf-1 inh inactive and UBC13 polyUb inactive.
Oc1ccc(C[C@@H]2CNCCN2CCCCC2CCCCC2)cc1 was read as SENP8 block-1 inactive, SENP7 block inactive, SENP6 inh inactive, SENP8 block-2 inactive, Apaf-1 inh inactive, UBC13 polyUb 59, Casp3 counter inactive and UBC13 confirm 48.
CC(C)N1CCc2c(sc(NC(=O)c3cc(-c4cccs4)nc4ccccc34)c2C(N)=O)C1 was read as SENP8 block-1 inactive, SENP7 block inactive, SENP6 inh inactive, SENP8 block-2 inactive, Apaf-1 inh 61, UBC13 polyUb 54, Casp3 counter inactive and UBC13 confirm 49.
CCN(CC)S(=O)(=O)c1ccc(C(=O)NNC(=O)C2CCN(S(=O)(=O)c3ccc(Cl)cc3)CC2)cc1 was read as SENP8 block-1 inactive, SENP7 block inactive, SENP6 inh inactive, SENP8 block-2 inactive, Apaf-1 inh inactive, UBC13 polyUb 78, Casp3 counter inactive and UBC13 confirm 77.
For CCn1c(=O)cc(C(F)(F)F)[nH]c1=S the results were SENP8 block-1 inactive, SENP7 block inactive, SENP6 inh inactive, SENP8 block-2 inactive, Apaf-1 inh inactive, UBC13 polyUb 55, Casp3 counter inactive and UBC13 confirm inconclusive.
`CC(C)(C)C(=O)Nc1cc(NC(=O)C(C)(C)C)cc(C(=O)Nc2c[nH]c(=O)[nH]c2=O)c1` gave SENP8 block-1 inactive, SENP7 block inactive, SENP6 inh inactive, SENP8 block-2 inactive, Apaf-1 inh inactive and UBC13 polyUb inactive.
Screening NC(=O)c1ccc(Cn2c(C(=O)c3cc(Cl)c(N)c(Cl)c3)c3ccccc3[n+]2[O-])cc1 returned SENP8 block-1 inactive, SENP7 block inactive, SENP6 inh inactive, SENP8 block-2 inactive, Apaf-1 inh inactive, UBC13 polyUb 98.5, Casp3 counter inactive and UBC13 confirm 94.6.
O=C(CCNC(=O)Cn1ccc2ccccc2c1=O)NCCN1CCN(c2cccc(Cl)c2)CC1 was read as SENP8 block-1 inactive, SENP7 block inactive, SENP6 inh inactive, SENP8 block-2 inactive, Apaf-1 inh inactive, UBC13 polyUb 101, Casp3 counter inactive and UBC13 confirm 104.
